High-throughput results deposited in PubChem by several laboratories.
Most compounds without a hit are left out; they make up all but 1.7% or so of the library.
RanGTP-Impb inh: disruptors of Ran-importin-beta complex formation – biochemical, FRET, CFP-Ran, YFP-importin-beta, homogeneous, primary screen. cell-free CFP-Ran/YFP-importin-beta FRET ratio. inhibition, % (concentration not given with the values). 300,000 tested, 1.1% active. AID 2216;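 active = more than half of the replicate wells show a fall in the fluorescence ratio signal beyond about 16%, limit read from the data, passing the limit was not always enough; inconclusive = exactly half of the replicate wells pass the set limit; inactive = fewer than half of replicates pass the limit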;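 note: 0% = DMSO wells and 100% = Ran loaded with GDP instead of GTP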
Runt-SMMHC FRET: inhibitors of human RUNX1 Runt domain binding to CBFb-SMMHC | Q01196+Q13951 | Cerulean-Runt/Venus-CBFb-SMMHC FRET ratio 530/480, 1 h | inhibition, % at 20 µM | 220,000 tested, 0.74% active | AID 1434;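 active = mean inhibition across duplicate retests at 20 µM reaching about 50%, limit read from the data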;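 note: 0% = DMSO wells and 100% = wells with excess untagged CBFb-SMMHC; inhibitors lower the FRET ratio by blocking Runt binding to CBFb-SMMHC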
Vif inh: inhibitors of HIV Vif | HEK293T cells, Vif self-association by quenched fluorescence, imaging, 24 h | 340,000 tested, 0.35% active | inhibition, % at 7.49 µM; in the data active = inhibition above about 50%, passing the limit was not always enough; inconclusive = no clear call, values can overlap the other calls; inactive = below about 31%
Rce1 inh: inhibitors of yeast Ras-converting enzyme. AID 2563. Q03530. 290,000 tested, 0.27% active. yeast membranes, quenched prenylated peptide cleavage fluorescence. calls only;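 active = fall in fluorescence gain of 50% or more versus controls, with final raw signal at or below 3038400; inconclusive = same 50% fall but final raw signal above 3038400; inactive = fall in fluorescence gain under 50%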;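 note: plate controls were neutral control wells for no effect and wells lacking membranes for full effect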
Target sequence (Q03530 whole entry, looked up): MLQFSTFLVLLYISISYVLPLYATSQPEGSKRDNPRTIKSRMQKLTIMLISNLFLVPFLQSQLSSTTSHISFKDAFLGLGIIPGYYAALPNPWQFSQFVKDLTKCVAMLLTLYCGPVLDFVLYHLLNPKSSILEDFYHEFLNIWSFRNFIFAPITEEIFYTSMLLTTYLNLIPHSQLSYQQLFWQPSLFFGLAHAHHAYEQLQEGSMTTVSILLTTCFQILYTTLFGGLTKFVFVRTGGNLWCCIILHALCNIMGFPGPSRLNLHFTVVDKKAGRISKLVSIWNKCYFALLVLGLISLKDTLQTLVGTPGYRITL
Runt-CBFb FRET: inhibitors of human RUNX1 Runt domain binding to CBFb; inhibition, % at 20 µM; 220,000 tested, 0.46% active; Cerulean-Runt/Venus-CBFb FRET ratio 530/480, 1 h;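 active = inhibition over about 50% at 20 µM in the single-dose screen, limit read from the data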;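 note: 0% = DMSO wells and 100% = excess unlabeled CBFb competitor control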
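Assay system: Cerulean-Runt domain / Medium: Tris 50 mM pH 7.5, KCl, K2SO4, 0.01% BSA / Timing: protein complex preformed 1 h, compound exposure 1 h, room temperature, dark / Measured by: FRET, excitation 422 nm, emission at 530 and 480 nm / Evaluation: loss of energy transfer signal / Control set: 5 µM unlabeled CBFb as full-inhibition high control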
* hit, by the source's call; i = inactive; ? = inconclusive; . = no result shown; + = active, no number.

SMILES	RanGTP-Impb inh	Runt-SMMHC FRET	Vif inh	Rce1 inh	Runt-CBFb FRET
CN1Cc2sc(NC(=S)NC(=O)c3ccccc3)c(C#N)c2CC1(C)C	145*	67*	.	.	14
CCN(CC)c1ccc(/C=N/N(c2ccccc2)c2ccccc2)c(O)c1	-6	5	-12	i	3
CCN1/C(=C2/SC(=S)N(NC(C)=O)C2=O)Sc2ccc(Cl)cc21	33*	.	-6	i	.
Cc1cc(C)c(S(=O)(=O)Nc2ccccn2)c(C)c1	-4	.	13	i	.
Cc1ccc(S(=O)(=O)c2cc3c(=O)n4cccc(C)c4nc3n(Cc3ccco3)c2=N)cc1C	.	65*	.	.	48
Cc1ccccc1Cc1ccc(Cl)nn1	?	0	-4	i	2
COc1ccc(/C=C/C(=O)c2ccccc2)c(OC)c1	11	-27	4	i	-8
Fc1ccc(NC(=S)NC23CN4CN(CN(C4)C2)C3)cc1	?	-1	-1	i	1
CC(C)(C)c1cc(CCC(=O)NNC(=O)c2ccncc2)cc(C(C)(C)C)c1O	.	.	7	.	.
CC(=O)N(c1ccc2oc(=O)sc2c1)S(=O)(=O)c1ccc(C(=O)O)cc1	1	.	23	i	.
COc1ccc(NS(=O)(=O)c2ccc(OCC(=O)N3CCOCC3)cc2)cc1Cl	1	.	.	i	.
Cc1cc(C)n(-c2ccnc3cc(Cl)ccc23)n1	-1	.	-12	i	.
CC(C)Cn1nc(NS(=O)(=O)c2ccccc2)c2cc3ccccc3nc21	0	-14	-7	i	-10
COc1ccc(NS(=O)(=O)c2cccc(C(=O)N3CCCC3)c2)cc1	3	.	-9	i	.
O=C(Nc1cc2c(=O)n(-c3ccc(Oc4ccccc4)cc3)ccc2oc1=O)c1ccccc1	?	62*	10	i	21
C=CCC1(CC=C)CCCN1C(=O)C1CCC(=O)N(CCc2ccccc2)C1 (stereo unspecified)	1	.	?	i	.
COc1cc(/C=C2\Oc3cc(O)ccc3C2=O)ccc1O	2	78*	?	i	11
CCOC(=O)c1c(NC(=O)CCS(=O)(=O)c2ccccc2)sc2c1CCN(C)C2	126*	.	8	i	.
O=C(Oc1c(CN2CCOCC2)cc(Cl)c2cccnc12)c1ccccc1F	33*	4	-3	i	-1
COc1ccc(CNC(=O)c2cccc3c(-c4cnn(C)c4)coc23)cc1OC	.	.	-24	.	.
O=C(O)Cn1c2c(c3ccccc31)CCCC2	29*	16	0	i	-6
Cc1ccc(NC(=O)c2cc(S(=O)(=O)N3CCCCC3)ccc2N2CCOCC2)cc1S(=O)(=O)N(C)C	.	.	52*	.	.
COCc1cc(C)nc2sc(C(=O)Nc3nccs3)c(N)c12	-13	-88	.	i	1
Cc1cccc2sc(NC(=O)CN3C(=O)NC4(CCCC4)C3=O)nc12	3	.	.	i	.
O=CNc1ccc2c3c(cccc13)-c1ccccc1-2	.	.	56*	.	.
SMILES	RanGTP-Impb inh	Runt-SMMHC FRET	Vif inh	Rce1 inh	Runt-CBFb FRET
CC(=O)c1ccc2c(c1)c(C#N)c1ccccc1[n+]2[O-]	68*	.	23	i	.
OCCCNC(=S)Nc1ccc2nc(-c3ccccn3)c(-c3ccccn3)nc2c1	36*	-17	10	i	-2
COc1ccc(OCc2cc(C(=O)NCC3CCCCO3)no2)c(Cl)c1 (stereo unspecified)	2	.	-4	i	.
CCCCOCCCNC(=O)C1c2ccccc2Oc2ccccc21	2	.	2	i	.
O=c1oc2cc(O)ccc2cc1-c1nc2c(s1)CCc1ccccc1-2	.	83*	i	.	4
Cc1ccc(-c2noc(CN3CCC(C(N)=O)CC3)n2)cc1	-2	3	3	i	-1
Cc1ccc2c(n1)sc1c(-c3ccccc3)c(C#N)c(N)nc12	56*	100*	-5	i	18
